Measured values: ChEMBL document CHEMBL4715812, “Zampanolide Binding to Tubulin Indicates Cross-Talk of Taxane Site with Colchicine and Nucleotide Sites” (J Nat Prod, 2018)
Activity calls are given as the source filed them. No cut-off for these calls is given here.

Tests used:
[1] = species: Bos taurus; assay: (§1) Covalent modification of compound-ligated activated form of calf brain dimeric tubulin assessed as effect on nucleotide binding affinity at E-site by measuring ratio of GTP concentration to tubulin concentration incubated for 1.5 hrs in presence or absence of 10 uM GTP followed by passage through sephadex G25 column by HPLC analysis (reference value: 1.94 +/- 0.03)
How it was run: (§2)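 40 μM calf-brain tubulin in PEDTA buffer (10 mM NaPi, 1 mM EDTA, pH 7.0) incubated 1.5 h at 25 °C with 10% excess ligand or DMSO. Unbound nucleotide removed on Sephadex G-25 in PEDTA plus 10 μM GTP and […] at 4 °C. Aliquot diluted 20-fold in 10 mM NaPi, 1% SDS, pH 7.0; tubulin and nucleotide quantified, nucleotides by HPLC after extraction.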

[2] = species: Homo sapiens; assay: (§3) Covalent modification of GAB-buffer assembled microtubule (unknown origin) assessed as effect on nucleotide binding affinity at E-site by measuring ratio of GTP concentration to tubulin concentration incubated for 30 mins in presence or absence of 1 mM GTP and measured after 20 mins by HPLC analysis (reference value: 1)
How it was run: (§4)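 Calf-brain tubulin equilibrated in PEDTA (10 mM NaPi, 1 mM EDTA, pH 7.0), with 10% molar excess ligand or DMSO, then supplemented with 3.4 M glycerol, 1 mM EGTA, MgCl2 to 6 mM, and no nucleotide or 1 mM GTP. Assembled 30 min at 37 °C, spun 20 min at 37 °C, pellets washed in warm GAB without GTP. Tubulin measured, nucleotides extracted and quantified by HPLC.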

[3] = species: Homo sapiens; assay: as §3, with “of GDP” for “of GTP”, “to microtubule” for “to tubulin”; how it was run: as §4
[4] = species: Bos taurus; assay: as §1, with “of GDP nucleotide” for “of GTP”, “value: 0.06” for “value: 1.94”; how it was run: as §2
[5] = species: Bos taurus; assay: Induction of oligomerization calf brain tubulin assessed as formation of microtubule at 100 uM incubated for 30 mins in presence of GTP and 3 mM Mg2+ by electron micrography analysis
[6] = species: Bos taurus; assay: Binding affinity to calf brain tubulin assessed as compound-protein complex stoichiometry ratio of 1:1 in absence of Mg2+ by spectrofluorometry analysis
[7] = species: Bos taurus; assay: Binding affinity to zampanolide-modified calf brain tubulin
[8] = species: Bos taurus; assay: Binding affinity to zampanolide-modified calf brain tubulin assessed as compound-protein complex stoichiometry ratio of 1:1 in absence of Mg2+ by spectrofluorometry assay
[9] = species: Homo sapiens; assay: Binding affinity to stabilized microtubule (unknown origin) at 25 degreeC incubated for 30 mins followed by GTP addition and measured after 30 mins by HPLC analysis; conditions: time 1.0 hrs
How it was run: (§5)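 Stabilized cross-linked microtubules (0.6 μM) preincubated 30 min, 25 °C with 10% excess zampanolide or DMSO in GAB (3.4 M glycerol, 10 mM NaPi, 1 mM EDTA, 6 mM MgCl2, 0.1 mM GTP, pH 6.7); peloruside 0.1–10 μM added, further 30 min at 25 °C; spun 20 min at 50 000 rpm; supernatant/pellet ligand by reverse-phase HPLC at 205/230 nm; Kb fitted, three independent measurements.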

[10] = species: Bos taurus; assay: Induction of oligomerization of compound-ligated activated form of calf brain tubulin assessed as oligomer formation by measuring sedimentation coefficient at 55 uM incubated for 30 mins in presence of GTP/GDP and 0.14 mM Mg2+ by analytical ultracentrifugation
[11] = species: Bos taurus; assay: Induction of oligomerization of compound-ligated activated form of calf brain tubulin at 55 uM incubated for 30 mins in presence of 0.1 mM GDP and 0.039 mM Mg2+ by analytical ultracentrifugation
How it was run: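 Sedimentation velocity of 50 μM tubulin with 55 μM zampanolide or DMSO in PEDTA, 0.1 mM GDP, 1 mM total Mg2+ (0.039 mM free); 25 °C for 30 min, 40 000 rpm; c(S) fitted, corrected to water/20 °C.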

[12] = species: Bos taurus; assay: Induction of oligomerization of compound-ligated activated form of calf brain tubulin assessed as formation of dimers by measuring sedimentation coefficient at 55 uM incubated for 30 mins in presence of GDP and 3.31 mM Mg2+ by […]
How it was run: (§6)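 Calf-brain tubulin 50 μM in PEDTA with 55 μM zampanolide or DMSO, 1 mM GDP, 7 mM total (3.31 mM free) Mg2+, plus DTT; incubated 25 °C, 30 min, sedimentation velocity at 40 000 rpm; c(S) by least-squares boundary modelling corrected to water/20 °C; assembled polymer checked by uranyl acetate negative-stain EM.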

[13] = species: Bos taurus; assay: Induction of oligomerization of compound-ligated activated form of calf brain tubulin assessed as formation of microtubule by measuring sedimentation coefficient at 55 uM incubated for 30 mins in presence of GDP and 3.31 mM Mg2+ by electron micrography analysis; how it was run: as §6
[14] = species: Bos taurus; assay: Induction of oligomerization of compound-ligated activated form of calf brain tubulin assessed as formation of tetramers by measuring sedimentation coefficient at 55 uM incubated for 30 mins in presence of GDP and 3.31 mM Mg2+ by analytical ultracentrifugation; how it was run: as §6
[15] = species: Bos taurus; assay: Induction of oligomerization of compound-ligated activated form of calf brain tubulin assessed as tubulin-tubulin interaction causing aggregation formation at 55 uM incubated for 30 mins in presence of GTP and 1.5 mM Mg2+ by analytical ultracentrifugation
How it was run: (§7)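 Tubulin 50 μM in PEDTA with 55 μM zampanolide or DMSO and 0.1 mM GTP; Mg2+ 1.5 mM total (0.14 mM free) or 3 mM total (0.77 mM free), free Mg2+ corrected for phosphate, nucleotide, EDTA binding; 25 °C, 30 min, then 40 000 rpm ultracentrifugation; c(S) distributions; negative-stain EM of samples.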

[16] = species: Bos taurus; assay: Induction of oligomerization of compound-ligated activated form of calf brain tubulin assessed as formation of microtubule at 55 uM incubated for 30 mins in presence of GTP and 3 mM Mg2+ by electron micrography analysis; how it was run: as §7
[17] = species: Bos taurus; assay: Induction of oligomerization of compound-ligated activated form of calf brain tubulin at 55 uM incubated for 30 mins in presence of 0.1 mM GTP and 0.028 mM Mg2+ by analytical ultracentrifugation
How it was run: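 Sedimentation velocity of 50 μM tubulin with 55 μM zampanolide or DMSO in PEDTA, 0.1 mM GTP, 1 mM total Mg2+ (0.028 mM free); 25 °C for 30 min, 40 000 rpm; c(S) fitted, corrected to water/20 °C.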

[18] = species: Bos taurus; assay: Induction of oligomerization of compound-ligated activated form of calf brain tubulin assessed as formation of double rings by measuring sedimentation coefficient at 55 uM incubated for 30 mins in presence of GDP and 3.31 mM Mg2+ by analytical ultracentrifugation; how it was run: as §6
[19] = species: Homo sapiens; assay: Induction of oligomerization of compound modified microtubule (unknown origin) assessed as peloruside binding constant at 25 degreeC incubated for 30 mins followed by GTP addition and measured after 30 mins by HPLC analysis; conditions: time 1.0 hrs; how it was run: as §5

CC1=C[C@H]2[C@@H](O)[C@H](C)[C@@H](O)[C@@H]2[C@H]2[C@@H]3C4=C5O[C@@](C)(CC[C@H](OC4=O)[C@@H]5C)[C@@H]3C[C@@H]12
Ratio [1]: 1.83
Ratio [2]: 1.03
Ratio [3]: 0.97
Ratio [4]: 0.02

C/C(=C\c1csc(C)n1)[C@@H]1C[C@@H]2O[C@]2(C)CCC[C@H](C)[C@H](O)[C@@H](C)C(=O)C(C)(C)[C@@H](O)CC(=O)O1
Activity [5]: Active

COc1ccc(-c2ccc(OC)c(=O)cc2)c(OC)c1OC
Activity [6]: Active
Kb [7]: 4.5 10^6/M
Activity [8]: Active

CC[C@H](/C=C(/C)[C@@H]1C[C@@H](OC)C[C@H](O)C(C)(C)[C@@]2(O)O[C@@H](C[C@@H](OC)[C@H](O)C(=O)O1)C[C@@H](OC)[C@H]2O)CO
Kb [9]: 4 10^6/M

CC(=O)O[C@@]12CO[C@@H]1C[C@H](O)[C@@]1(C)C(=O)[C@H](O)C3=C(C)[C@@H](OC(=O)[C@H](O)[C@@H](NC(=O)OC(C)(C)C)c4ccccc4)C[C@@](O)([C@@H](OC(=O)c4ccccc4)[C@H]21)C3(C)C
Ratio [2]: 1.02
Ratio [3]: 1.03

C=C1C[C@@H]2C/C=C/C(=O)C/C(C)=C\C=C\C(=O)O[C@H]([C@H](O)NC(=O)/C=C\C=C\C)C/C(C)=C/[C@H](C1)O2
S20,w [10]: 9 Svedberg
Ratio [1]: 0.91
Activity [11]: inactive
S20,w [12]: 6 Svedberg
S20,w [13]: > 50 Svedberg
Ratio [2]: 0.92
S20,w [14]: 8 Svedberg
Ratio [3]: 0.84
Activity [15]: inactive
S20,w [16]: > 50 Svedberg
Ratio [4]: 0.04
Activity [17]: inactive
S20,w [18]: 36 Svedberg
Kb [19]: 3.1 10^6/M

C=C1C[C@H]2C/C=C/C(=O)C/C(C)=C\C=C\C(=O)O[C@@H](C=O)C/C(C)=C/[C@@H](C1)O2
Ratio [1]: 1.33
Ratio [2]: 0.95
Ratio [3]: 0.84
Ratio [4]: 0.03
